pIC50: −log10 of the molar value. Blank lines part the entries; values can stand above or below the molecule they belong to.
What was measured:
[1] = Time to reach maximum plasma concentration was determined in mouse after 5 mg/kg (i.v.) and 6 mg/kg (p.o.) administration; format: ADME, organism-based; details: po
Procedure, shortened: (§1)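 Pharmacokinetics were measured in mouse (5 mg/kg iv, 6 mg/kg po) and dog (1 mg/kg iv, 5 mg/kg po). Reported parameters were Cmax (ng/mL), Tmax (h), Vd (L/kg), plasma clearance (L/h/kg), elimination half-life (h) and oral bioavailability F (%).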

[2] = Plasma clearance was determined in mouse after 5 mg/kg (i.v.) and 6 mg/kg (p.o.) administration; format: ADME, organism-based; details: iv, read-out: Clp (converted); procedure, shortened: as §1
[3] = Half life was determined in mouse after 5 mg/kg (i.v.) and 6 mg/kg (p.o.) administration; format: ADME, organism-based; details: in vivo; procedure, shortened: as §1
[4] = species: Homo sapiens; assay: Inhibition of anti-CD3 mAb induced inter leukein-2 production in human whole blood was evaluated; format: functional, organism-based
[5] = Volume of distribution was determined in mouse after 5 mg/kg (i.v.) and 6 mg/kg (p.o.) administration; format: ADME, organism-based; details: in vivo, iv; procedure, shortened: as §1
[6] = Volume of distribution was determined in dog after 1 mg/kg (i.v.) and 5 mg/kg (p.o.) administration; format: ADME, organism-based, Canis lupus familiaris; details: in vivo, iv; procedure, shortened: as §1
[7] = biological target: Vascular endothelial growth factor receptor 2 (Homo sapiens, UniProt P35968); assay: Inhibition of vascular endothelial growth factor receptor 2 activity with 1 mM ATP and biotinylated lck peptide
Vascular endothelial growth factor receptor 2, sequence (P35968 whole entry): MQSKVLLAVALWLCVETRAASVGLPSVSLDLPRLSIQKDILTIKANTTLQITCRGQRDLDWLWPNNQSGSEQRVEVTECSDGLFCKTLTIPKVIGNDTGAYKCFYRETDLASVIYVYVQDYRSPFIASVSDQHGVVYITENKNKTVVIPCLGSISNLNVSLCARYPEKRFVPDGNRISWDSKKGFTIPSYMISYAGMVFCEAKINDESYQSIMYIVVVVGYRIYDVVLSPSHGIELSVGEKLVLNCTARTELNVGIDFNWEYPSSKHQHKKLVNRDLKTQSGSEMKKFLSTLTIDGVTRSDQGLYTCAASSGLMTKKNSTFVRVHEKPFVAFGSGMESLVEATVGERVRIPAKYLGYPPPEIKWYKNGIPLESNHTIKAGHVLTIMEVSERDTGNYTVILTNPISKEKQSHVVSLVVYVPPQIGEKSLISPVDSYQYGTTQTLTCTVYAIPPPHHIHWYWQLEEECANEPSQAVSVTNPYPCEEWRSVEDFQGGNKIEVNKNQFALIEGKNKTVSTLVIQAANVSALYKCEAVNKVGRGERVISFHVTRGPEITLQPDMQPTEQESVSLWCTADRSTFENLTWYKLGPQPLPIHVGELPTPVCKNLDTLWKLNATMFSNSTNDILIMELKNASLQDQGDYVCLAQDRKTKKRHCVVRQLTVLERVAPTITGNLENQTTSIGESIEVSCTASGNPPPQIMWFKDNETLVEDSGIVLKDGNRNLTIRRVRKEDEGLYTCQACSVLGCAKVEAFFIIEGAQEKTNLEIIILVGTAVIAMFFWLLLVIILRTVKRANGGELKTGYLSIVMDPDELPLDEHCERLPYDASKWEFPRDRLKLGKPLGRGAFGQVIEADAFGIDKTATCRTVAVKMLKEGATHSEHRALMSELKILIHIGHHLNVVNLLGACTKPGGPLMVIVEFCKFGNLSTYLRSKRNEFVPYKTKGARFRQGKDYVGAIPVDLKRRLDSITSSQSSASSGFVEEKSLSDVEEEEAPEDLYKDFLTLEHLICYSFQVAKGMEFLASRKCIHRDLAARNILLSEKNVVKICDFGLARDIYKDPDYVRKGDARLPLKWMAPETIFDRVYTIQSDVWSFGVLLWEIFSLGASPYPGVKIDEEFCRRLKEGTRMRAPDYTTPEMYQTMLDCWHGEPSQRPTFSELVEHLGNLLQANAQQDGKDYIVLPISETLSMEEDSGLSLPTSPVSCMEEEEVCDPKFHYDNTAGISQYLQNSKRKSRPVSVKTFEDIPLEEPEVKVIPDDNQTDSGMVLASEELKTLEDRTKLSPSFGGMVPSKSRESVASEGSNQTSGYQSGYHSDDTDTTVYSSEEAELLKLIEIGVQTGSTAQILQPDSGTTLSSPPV

[8] = Bioavailability was determined in dog after 1 mg/kg (i.v.) and 5 mg/kg (p.o.) administration; format: ADME, organism-based, Canis lupus familiaris; details: in vivo, po; procedure, shortened: as §1
[9] = Plasma clearance was determined in dog after 1 mg/kg (i.v.) and 5 mg/kg (p.o.) administration; format: ADME, organism-based, Canis lupus familiaris; details: iv; procedure, shortened: as §1
[10] = biological target: T1, Interleukin-2 (Mus musculus) (UniProt P04351); assay: Percent inhibition of interleukin-2 production by compound was measured after 18 hours of oral administration in mice; format: functional, organism-based; details: concentration not given here
T1 sequence (whole entry): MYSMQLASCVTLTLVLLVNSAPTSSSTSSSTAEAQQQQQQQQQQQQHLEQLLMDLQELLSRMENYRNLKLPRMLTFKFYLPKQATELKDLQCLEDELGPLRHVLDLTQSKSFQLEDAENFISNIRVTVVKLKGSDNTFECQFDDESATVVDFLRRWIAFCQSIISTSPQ

[11] = Maximum plasma concentration of compound was determined in dog after 1 mg/kg (i.v.) and 5 mg/kg (p.o.) administration; format: ADME, organism-based, Canis lupus familiaris; details: po; procedure, shortened: as §1
[12] = Bioavailability was determined in mouse after 5 mg/kg (i.v.) and 6 mg/kg (p.o.) administration; format: ADME, organism-based; details: in vivo, po; procedure, shortened: as §1
[13] = Half life was determined in dog after 1 mg/kg (i.v.) and 5 mg/kg (p.o.) administration; format: ADME, organism-based, Canis lupus familiaris; details: in vivo; procedure, shortened: as §1
[14] = Time to reach maximum plasma concentration was determined in dog after 1 mg/kg (i.v.) and 5 mg/kg (p.o.) administration; format: ADME, organism-based, Canis lupus familiaris; details: po; procedure, shortened: as §1
[15] = biological target: T1, Interleukin-2 (Mus musculus); assay: Percent inhibition of interleukin-2 production by compound was measured after 8 hours of oral administration in mice; format: functional, organism-based; details: concentration not given here
[16] = Maximum plasma concentration of compound was determined in mouse after 5 mg/kg (i.v.) and 6 mg/kg (p.o.) administration; format: ADME, organism-based; details: po; procedure, shortened: as §1
[17] = biological target: T1, Interleukin-2 (Mus musculus); assay: Effective concentration to suppress interleukin-2 production was measured after 2.5 hours of oral administration in mice; format: functional, organism-based

Structure (SMILES): COc1cc(-c2nn([C@H]3CC[C@H](N4CCN(C)CC4)CC3)c3ncnc(N)c23)ccc1NC(=O)c1cc2ccccc2n1C
Tmax [1]: 8 h | clearance [2]: 28.3 mL/min/kg | half-life [3]: 10 h | pIC50 [4]: 8.10 | Vd [5]: 25 L/kg | Vd [6]: 25 L/kg | pIC50 [7]: < 4.30 | bioavailability [8]: 32% | clearance [9]: 11.7 mL/min/kg | inhibition [10]: > 90% | Cmax [11]: 74 ng/mL | bioavailability [12]: 30% | half-life [13]: 45 h | Tmax [14]: 24 h | inhibition [15]: > 90% | Cmax [16]: 51 ng/mL | ED50 [17]: 1.5 mg/kg | ED90 [17]: 6 mg/kg

Structure (SMILES): COc1cc(-c2nn([C@H]3CC[C@H](N4CCN(C)CC4)CC3)c3ncnc(N)c23)ccc1NCc1ccco1
pIC50 [4]: 8.00

Structure (SMILES): COc1cc(-c2nn([C@H]3CC[C@H](N4CCN(C)CC4)CC3)c3ncnc(N)c23)ccc1NC(=O)OCc1ccccc1
inhibition [10]: 14% | inhibition [15]: 51% | ED50 [17]: 3 mg/kg | ED90 [17]: 14 mg/kg

Results, then the molecule that gave them:

pIC50 [4]: 8.15 | inhibition [10]: < 10% | inhibition [15]: 48% | ED50 [17]: 8.5 mg/kg | ED90 [17]: 12.5 mg/kg
Structure (SMILES): COc1cc(-c2nn([C@H]3CC[C@H](N4CCN(C)CC4)CC3)c3ncnc(N)c23)ccc1NC(=O)c1cc2ccccc2o1

pIC50 [4]: 8.22 | inhibition [10]: 33% | inhibition [15]: 79% | ED50 [17]: 7 mg/kg | ED90 [17]: 12.5 mg/kg
Structure (SMILES): COc1cc(-c2nn([C@H]3CC[C@H](N4CCN(C)CC4)CC3)c3ncnc(N)c23)ccc1NC(=O)c1cc2ccccc2[nH]1

Reference: ChEMBL document CHEMBL1146742, “A-420983: a potent, orally active inhibitor of lck with efficacy in a model of transplant rejection” (Bioorg Med Chem Lett, 2004)
